In ChEMBL document CHEMBL2396535, “Synthesis and biological evaluation of 18F-labled 2-phenylindole derivatives as PET imaging probes for β-amyloid plaques” (Bioorg Med Chem, 2013):

Key:
Stomach [1] = assay: Biodistribution in ICR mouse stomach assessed per organ at 740 to 1110 kBq/mL, iv measured 30 mins post-injection by gamma counting analysis; format: ADME, organism-based; conditions: in vivo, 0.5 h
Outline: (§1)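 Male normal ICR mice (5 weeks old), n = 5 per time point, received a tail-vein injection of [18F] tracer (740–1110 kBq/mL) in saline containing 10% EtOH. Mice were sacrificed at 2, 10, 30 and 60 min. Organs were removed, weighed and gamma-counted, and data were expressed as %ID/g.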

Lung [2] = assay: Biodistribution in ICR mouse lung assessed per gram of tissue at 740 to 1110 kBq/mL, iv measured 10 mins post-injection by gamma counting analysis; format: ADME, organism-based; conditions: in vivo; outline: as §1
Blood [3] = assay: Biodistribution in ICR mouse blood assessed per gram of tissue at 740 to 1110 kBq/mL, iv measured 2 mins post-injection by gamma counting analysis; format: ADME, organism-based; conditions: in vivo; outline: as §1
Brain [4] = assay: Biodistribution in ICR mouse brain assessed per gram of tissue at 740 to 1110 kBq/mL, iv measured 2 mins post-injection by gamma counting analysis; format: ADME, organism-based; conditions: in vivo; outline: as §1
Brain [5] = assay: Ratio of drug level in brain after 2 mins to drug level in brain after 60 mins in ICR mouse; format: ADME, tissue-based; conditions: in vivo; outline: as §1
Blood [6] = assay: Biodistribution in ICR mouse blood assessed per gram of tissue at 740 to 1110 kBq/mL, iv measured 10 mins post-injection by gamma counting analysis; format: ADME, organism-based; conditions: in vivo; outline: as §1
Liver [7] = assay: Biodistribution in ICR mouse liver assessed per gram of tissue at 740 to 1110 kBq/mL, iv measured 10 mins post-injection by gamma counting analysis; format: ADME, organism-based; conditions: in vivo; outline: as §1
Intestine [8] = assay: Biodistribution in ICR mouse intestine assessed per organ at 740 to 1110 kBq/mL, iv measured 30 mins post-injection by gamma counting analysis; format: ADME, organism-based; conditions: in vivo, 0.5 h; outline: as §1
Lung [9] = assay: Biodistribution in ICR mouse lung assessed per gram of tissue at 740 to 1110 kBq/mL, iv measured 30 mins post-injection by gamma counting analysis; format: ADME, organism-based; conditions: in vivo, 0.5 h; outline: as §1
Liver [10] = assay: Biodistribution in ICR mouse liver assessed per gram of tissue at 740 to 1110 kBq/mL, iv measured 60 mins post-injection by gamma counting analysis; format: ADME, organism-based; conditions: in vivo, 1 h; outline: as §1
Liver [11] = assay: Biodistribution in ICR mouse liver assessed per gram of tissue at 740 to 1110 kBq/mL, iv measured 30 mins post-injection by gamma counting analysis; format: ADME, organism-based; conditions: in vivo, 0.5 h; outline: as §1
[12] = Partition coefficient, log D of the compound in n-octanol-PBS […] at pH 7.4; format: physicochemical
Outline: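 [18F] tracer (1110 kBq) was added to 3.0 g n-octanol plus 3.0 g PBS (0.05 M, pH 7.4), vortexed 3 min at room temperature, then centrifuged 5 min at 3000 rpm.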

[13] = Ratio of drug level in brain to blood in ICR mouse after 2 mins; format: ADME, tissue-based; conditions: brain and blood, read-out: BBR
Outline: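 Male ICR mice (5 weeks) received the ¹⁸F tracer (740–1110 kBq/mL) in saline with 10% EtOH by tail-vein injection. Five mice per time point were sacrificed at 2, 10, 30 and 60 min. Organs were removed, weighed and gamma-counted, and expressed as %ID/g. The ratio is brain %ID/g over blood %ID/g at 2 min.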

Intestine [14] = assay: Biodistribution in ICR mouse intestine assessed per organ at 740 to 1110 kBq/mL, iv measured 2 mins post-injection by gamma counting analysis; format: ADME, organism-based; conditions: in vivo; outline: as §1
Stomach [15] = assay: Biodistribution in ICR mouse stomach assessed per organ at 740 to 1110 kBq/mL, iv measured 2 mins post-injection by gamma counting analysis; format: ADME, organism-based; conditions: in vivo; outline: as §1
Intestine [16] = assay: Biodistribution in ICR mouse intestine assessed per organ at 740 to 1110 kBq/mL, iv measured 10 mins post-injection by gamma counting analysis; format: ADME, organism-based; conditions: in vivo; outline: as §1
Spleen [17] = assay: Biodistribution in ICR mouse spleen assessed per gram of tissue at 740 to 1110 kBq/mL, iv measured 30 mins post-injection by gamma counting analysis; format: ADME, organism-based; conditions: in vivo, 0.5 h; outline: as §1
Brain [18] = assay: Biodistribution in ICR mouse brain assessed per gram of tissue at 740 to 1110 kBq/mL, iv measured 10 mins post-injection by gamma counting analysis; format: ADME, organism-based; conditions: in vivo; outline: as §1
Blood [19] = assay: Biodistribution in ICR mouse blood assessed per gram of tissue at 740 to 1110 kBq/mL, iv measured 60 mins post-injection by gamma counting analysis; format: ADME, organism-based; conditions: in vivo, 1 h; outline: as §1
Lung [20] = assay: Biodistribution in ICR mouse lung assessed per gram of tissue at 740 to 1110 kBq/mL, iv measured 2 mins post-injection by gamma counting analysis; format: ADME, organism-based; conditions: in vivo; outline: as §1
Brain [21] = assay: Biodistribution in ICR mouse brain assessed per gram of tissue at 740 to 1110 kBq/mL, iv measured 30 mins post-injection by gamma counting analysis; format: ADME, organism-based; conditions: in vivo, 0.5 h; outline: as §1
Heart [22] = assay: Biodistribution in ICR mouse heart assessed per gram of tissue at 740 to 1110 kBq/mL, iv measured 10 mins post-injection by gamma counting analysis; format: ADME, organism-based; conditions: in vivo; outline: as §1
Brain [23] = assay: Biodistribution in ICR mouse brain assessed per gram of tissue at 740 to 1110 kBq/mL, iv measured 60 mins post-injection by gamma counting analysis; format: ADME, organism-based; conditions: in vivo, 1 h; outline: as §1
Stomach [24] = assay: Biodistribution in ICR mouse stomach assessed per organ at 740 to 1110 kBq/mL, iv measured 60 mins post-injection by gamma counting analysis; format: ADME, organism-based; conditions: in vivo, 1 h; outline: as §1
Bone [25] = assay: Biodistribution in ICR mouse bone assessed per gram of tissue at 740 to 1110 kBq/mL, iv measured 30 mins post-injection by gamma counting analysis; format: ADME, organism-based, Bone element; conditions: in vivo, 0.5 h; outline: as §1
Heart [26] = assay: Biodistribution in ICR mouse heart assessed per gram of tissue at 740 to 1110 kBq/mL, iv measured 2 mins post-injection by gamma counting analysis; format: ADME, organism-based; conditions: in vivo; outline: as §1
Spleen [27] = assay: Biodistribution in ICR mouse spleen assessed per gram of tissue at 740 to 1110 kBq/mL, iv measured 60 mins post-injection by gamma counting analysis; format: ADME, organism-based; conditions: in vivo, 1 h; outline: as §1
Lung [28] = assay: Biodistribution in ICR mouse lung assessed per gram of tissue at 740 to 1110 kBq/mL, iv measured 60 mins post-injection by gamma counting analysis; format: ADME, organism-based; conditions: in vivo, 1 h; outline: as §1
Heart [29] = assay: Biodistribution in ICR mouse heart assessed per gram of tissue at 740 to 1110 kBq/mL, iv measured 30 mins post-injection by gamma counting analysis; format: ADME, organism-based; conditions: in vivo, 0.5 h; outline: as §1
Spleen [30] = assay: Biodistribution in ICR mouse spleen assessed per gram of tissue at 740 to 1110 kBq/mL, iv measured 10 mins post-injection by gamma counting analysis; format: ADME, organism-based; conditions: in vivo; outline: as §1
Bone [31] = assay: Biodistribution in ICR mouse bone assessed per gram of tissue at 740 to 1110 kBq/mL, iv measured 60 mins post-injection by gamma counting analysis; format: ADME, organism-based, Bone element; conditions: in vivo, 1 h; outline: as §1
Intestine [32] = assay: Biodistribution in ICR mouse intestine assessed per organ at 740 to 1110 kBq/mL, iv measured 60 mins post-injection by gamma counting analysis; format: ADME, organism-based; conditions: in vivo, 1 h; outline: as §1
Kidney [33] = assay: Biodistribution in ICR mouse kidney assessed per gram of tissue at 740 to 1110 kBq/mL, iv measured 60 mins post-injection by gamma counting analysis; format: ADME, organism-based; conditions: in vivo, 1 h; outline: as §1
Bone [34] = assay: Biodistribution in ICR mouse bone assessed per gram of tissue at 740 to 1110 kBq/mL, iv measured 10 mins post-injection by gamma counting analysis; format: ADME, organism-based, Bone element; conditions: in vivo; outline: as §1
Heart [35] = assay: Biodistribution in ICR mouse heart assessed per gram of tissue at 740 to 1110 kBq/mL, iv measured 60 mins post-injection by gamma counting analysis; format: ADME, organism-based; conditions: in vivo, 1 h; outline: as §1
Bone [36] = assay: Biodistribution in ICR mouse bone assessed per gram of tissue at 740 to 1110 kBq/mL, iv measured 2 mins post-injection by gamma counting analysis; format: ADME, organism-based, Bone element; conditions: in vivo; outline: as §1
Liver [37] = assay: Biodistribution in ICR mouse liver assessed per gram of tissue at 740 to 1110 kBq/mL, iv measured 2 mins post-injection by gamma counting analysis; format: ADME, organism-based; conditions: in vivo; outline: as §1
Spleen [38] = assay: Biodistribution in ICR mouse spleen assessed per gram of tissue at 740 to 1110 kBq/mL, iv measured 2 mins post-injection by gamma counting analysis; format: ADME, organism-based; conditions: in vivo; outline: as §1
Kidney [39] = assay: Biodistribution in ICR mouse kidney assessed per gram of tissue at 740 to 1110 kBq/mL, iv measured 2 mins post-injection by gamma counting analysis; format: ADME, organism-based; conditions: in vivo; outline: as §1
Stomach [40] = assay: Biodistribution in ICR mouse stomach assessed per organ at 740 to 1110 kBq/mL, iv measured 10 mins post-injection by gamma counting analysis; format: ADME, organism-based; conditions: in vivo; outline: as §1
Kidney [41] = assay: Biodistribution in ICR mouse kidney assessed per gram of tissue at 740 to 1110 kBq/mL, iv measured 30 mins post-injection by gamma counting analysis; format: ADME, organism-based; conditions: in vivo, 0.5 h; outline: as §1
Kidney [42] = assay: Biodistribution in ICR mouse kidney assessed per gram of tissue at 740 to 1110 kBq/mL, iv measured 10 mins post-injection by gamma counting analysis; format: ADME, organism-based; conditions: in vivo; outline: as §1
Blood [43] = assay: Biodistribution in ICR mouse blood assessed per gram of tissue at 740 to 1110 kBq/mL, iv measured 30 mins post-injection by gamma counting analysis; format: ADME, organism-based; conditions: in vivo, 0.5 h; outline: as §1
[44] = target: Amyloid-beta precursor protein (Homo sapiens, UniProt P05067); assay: Displacement of [125I]IMPY from amyloid beta (1 to 42) (unknown origin) after 3 hrs by gamma counting analysis
Outline: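 Test compound ranged over 10^-4 to 10^-8.5 in ethanol, in 0.05% BSA, 1 mL total. Incubation was 3 h at room temperature, then GF/B filtration and gamma counting. IC50 came from three independent experiments, and Ki was derived by Cheng–Prusoff.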

Sequence of Amyloid-beta precursor protein (P05067 whole entry): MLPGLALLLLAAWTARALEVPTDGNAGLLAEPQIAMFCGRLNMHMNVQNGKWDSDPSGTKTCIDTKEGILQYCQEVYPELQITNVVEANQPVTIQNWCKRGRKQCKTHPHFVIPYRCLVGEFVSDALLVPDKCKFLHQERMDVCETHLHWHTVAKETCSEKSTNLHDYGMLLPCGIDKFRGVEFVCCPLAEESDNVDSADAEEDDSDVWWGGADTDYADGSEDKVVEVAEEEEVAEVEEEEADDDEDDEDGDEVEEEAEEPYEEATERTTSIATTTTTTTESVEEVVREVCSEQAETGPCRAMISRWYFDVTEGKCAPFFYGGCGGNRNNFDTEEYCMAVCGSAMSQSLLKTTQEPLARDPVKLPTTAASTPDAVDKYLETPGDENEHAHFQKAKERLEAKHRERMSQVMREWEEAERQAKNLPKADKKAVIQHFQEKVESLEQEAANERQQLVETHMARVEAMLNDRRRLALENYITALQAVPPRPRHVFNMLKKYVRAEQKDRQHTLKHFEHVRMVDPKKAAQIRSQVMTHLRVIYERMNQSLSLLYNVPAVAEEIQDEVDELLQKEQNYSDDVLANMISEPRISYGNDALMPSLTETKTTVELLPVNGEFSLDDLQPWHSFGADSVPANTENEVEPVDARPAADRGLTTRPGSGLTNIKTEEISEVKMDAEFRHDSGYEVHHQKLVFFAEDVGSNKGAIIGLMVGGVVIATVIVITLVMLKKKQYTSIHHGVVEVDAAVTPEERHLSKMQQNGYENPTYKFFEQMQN

CN(CC[18F])c1ccc(-c2cc3ccccc3[nH]2)cc1 showed a Drug uptake (Stomach [1]) of 1.43 %ID, a Drug uptake (Lung [2]) of 5.81 %ID and a Drug uptake (Blood [3]) of 3.38 %ID. For the same molecule, the Drug uptake (Brain [4]) was 5.82 %ID, the Ratio (Brain [5]) was 2.1 and the Drug uptake (Blood [6]) was 3.81 %ID. For the same molecule, the Drug uptake (Liver [7]) was 8.38 %ID, the Drug uptake (Intestine [8]) was 9 %ID and the Drug uptake (Lung [9]) was 4.27 %ID. It also gave a Drug uptake (Liver [10]) of 4.15 %ID, a Drug uptake (Liver [11]) of 4.86 %ID and a logD [12] of 3.61. For the same molecule, the Kp at 2 min [13] was 1.72, the Drug uptake (Intestine [14]) was 6.5 %ID and the Drug uptake (Stomach [15]) was 1.38 %ID. For the same molecule, the Drug uptake (Intestine [16]) was 9.06 %ID, the Drug uptake (Spleen [17]) was 3.23 %ID and the Drug uptake (Brain [18]) was 5.07 %ID. The Drug uptake (Blood [19]) was 4.37 %ID, the Drug uptake (Lung [20]) was 6.57 %ID and the Drug uptake (Brain [21]) was 3.41 %ID. The Drug uptake (Heart [22]) was 4.95 %ID, the Drug uptake (Brain [23]) was 2.77 %ID and the Drug uptake (Stomach [24]) was 1.09 %ID. The Drug uptake (Bone [25]) was 5.95 %ID, the Drug uptake (Heart [26]) was 6.76 %ID and the Drug uptake (Spleen [27]) was 2.71 %ID. For the same molecule, the Drug uptake (Lung [28]) was 3.57 %ID, the Drug uptake (Heart [29]) was 3.71 %ID and the Drug uptake (Spleen [30]) was 3.97 %ID. It also gave a Drug uptake (Bone [31]) of 9.71 %ID, a Drug uptake (Intestine [32]) of 11.04 %ID and a Drug uptake (Kidney [33]) of 3.54 %ID. The Drug uptake (Bone [34]) was 4.13 %ID, the Drug uptake (Heart [35]) was 3.81 %ID and the Drug uptake (Bone [36]) was 2.05 %ID. The Drug uptake (Liver [37]) was 10.47 %ID, the Drug uptake (Spleen [38]) was 2.73 %ID and the Drug uptake (Kidney [39]) was 9.66 %ID. The Drug uptake (Stomach [40]) was 1.54 %ID, the Drug uptake (Kidney [41]) was 4.17 %ID and the Drug uptake (Kidney [42]) was 5.62 %ID. The Drug uptake (Blood [43]) was 4.21 %ID.
With OCCOc1ccc(-c2cc3cc([125I])ccc3[nH]2)cc1 the Ratio (Brain [5]) was 1.17 and the Kp at 2 min [13] was 0.52.
Cn1c(-c2ccc(NCCF)cc2)cc2ccccc21 showed a Ki [44] of 1030 nM.
For COc1ccc(-c2cc3cc([125I])ccc3[nH]2)cc1, the Ratio (Brain [5]) was 1.82 and the Kp at 2 min [13] was 0.59.
For CNc1ccc(-c2cc3cc([125I])ccc3[nH]2)cc1, the Ratio (Brain [5]) was 1.33 and the Kp at 2 min [13] was 0.29.
